Assay results taken from article PMC5741288 (Pain Reports, 2016).
In brackets after ≈: the same amount, converted by molar mass. Entries after “also recorded” stand apart in the source; their conditions may differ.

Experiments:
[1] = Plasma pharmacokinetics after single oral dose; type: in vivo, healthy men; conditions: for Tmax / half-life: male, human, plasma; for Tmax: Median tmax
In short: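 After a fast of at least 10 h, single oral tablets were given semirecumbent with 240 mL water (part 1: 1–225 mg; part 2: 10, 50 mg). Plasma was assayed by validated LC-MS/MS over 1–1000 ng/mL (LLOQ 1 ng/mL). Noncompartmental analysis used actual times. Cmax and tmax were taken by inspection, t1/2 = 0.693/λz, CL/F = dose/AUC∞, and Vz/F = D/(λz × AUC∞).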

[2] = Urinary excretion and renal clearance; type: in vivo, healthy men
In short: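 Samples were assayed by LC-MS/MS over 5–1000 ng/mL (LLOQ 5 ng/mL). Excreted amount = urine volume × concentration, % of dose = Ae/dose × 100, and renal clearance = Ae/AUC.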

[3] = Oral body temperature and Emax model vs plasma concentration; type: in vivo, healthy men; conditions: for Mean maximum body temperature: part 2
In short: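 Oral temperature was recorded as a safety measure in healthy men after single oral tablet doses (part 1: 1–225 mg; part 2: 10, 50 mg, placebo). The maximum value was summarised per dose. An Emax model with baseline effect E0, Emax and EC50 related body temperature to plasma concentration of the test compound.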

[4] = cited from earlier work
capsaicin-induced flare = experiment: Capsaicin-induced flare area and intensity in humans; type: in vivo, healthy men
In short: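 Part 2 was a double-blind, 3-way crossover of single oral test compound (10 or 50 mg) or placebo tablets after an overnight fast. Capsaicin cream (0.075% w/w) stayed on the forearm for 30 min. Laser Doppler scans were taken before and after, at predose, 4 h and 144 h postdose. Flare area counted pixels with flux above the 95th percentile (mean + 2 SD) of baseline. Intensity was taken as relative flux.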

[5] = system: naïve and UVB-sensitized skin; experiment: Sensory testing part 2 on naïve and UVB-sensitized skin; type: in vivo, healthy men
In short: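 In the part 2 crossover (oral 10 or 50 mg, or placebo), minimal erythema dose was first found with graded UVB on the lower back. Three times that dose was then given to the volar forearm. Warm detection, heat pain detection, heat pain tolerance, mechanical pain threshold and allodynia were tested on UVB-treated and naïve skin. Times were predose, 4, 8, 24, 72, 120 and 144 h, and follow-up, to a 52 °C maximum.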

human TRPV1 receptors = conditions: cited from earlier work
[6] = part 1, vs plasma concentration

Compound: CC(C)(O)c1ccccc1-c1ccc2[nH]c(/C=C/c3ccc(C(F)(F)F)cc3)nc2c1 [JNJ-39439335, trans-2-(2-{2-[2-(4-Trifluoromethyl-phenyl)-vinyl]-1H-benzimidazol-5-yl}-phenyl)-propan-2-ol]
- Dose proportionality of exposure (Cmax, AUC∞) ([1]; doses of 1 to 225 mg): less than dose-proportional increase in exposure
- Tmax ([1]; oral, 50 mg, part 2, 10 and 50 mg, tablet, fasted): ~3 h
- half-life ([1]; oral, Mean elimination half-life, part 1, doses of 1 to 225 mg): 29.9 to 85.9 h
- Tmax ([1]; oral, across the dose range administered (discussion)): 2 to 4.5 h
- Tmax ([1]; oral, part 1, doses of 1 to 225 mg, tablet, fasted): 2.02 to 4.44 h
- half-life ([1]; po, Terminal phase half-life, single oral doses): 30 to 86 h
- Renal clearance ([2]; in vivo): negligible
- Concentrations in urine ([2]; lower limit of quantification 5 ng/mL): below the quantification limit
- EC50 ([3]; Homo sapiens, po, read-out: EC50, body temperature Emax model): 0.0327 µg/mL (≈ 0.0774 µM)
- Participants with body temperature ≥39°C ([3]; part 1, 120-mg, approximately 11-hour postdose): 1 participant
- E0, body temperature Emax model [3, 6]: 36.6 °C
- Emax, body temperature Emax model [3, 6]: 37.6 °C
- Mean maximum body temperature ([3]; 10 mg): 37.9 °C
- Mean maximum body temperature ([3]; 50 mg): 38.0 °C
- Safety margins in 4-week toxicology studies ([4]; rat and dog): acceptable safety margins
- AUC24h at the no-observed-adverse-effect level dose ([4]; rat, most sensitive animal species): 10,700 ng·h·mL^−1
- Plasma concentration giving maximum effect on flare area and flare intensity (capsaicin-induced flare; 4-hour postdose): ≥ 90 ng/mL
- Plasma concentration giving maximum effect on flare area and flare intensity (capsaicin-induced flare; 144-hour postdose): > 5 ng/mL
- Capsaicin-induced flare intensity and flare area (capsaicin-induced flare; part 2, 10 and 50 mg, 4- and 144-hour postdose): dose-related reduction
- Capsaicin-induced flare area and flare intensity (capsaicin-induced flare; part 2, 50-mg dose, 144 hours postdose): complete blocking; also recorded: completely blocked
- HPD threshold, HPT, and warm detection threshold ([5]; naïve and UVB-sensitized skin, 10 and 50 mg): dose-dependent increase
- Mechanical pain detection threshold ([5]; naïve skin or UVB-sensitized skin): no clear treatment or dose-related effects
- Plasma concentration at which most participants detected warmth before 52°C ([5]; warm detection threshold): < 200 ng/mL
- IC50 (human TRPV1 receptors): 4.7 nM
